The subject of assay [1] is HEL. The assay can be described thus: The minimum cytotoxic concentration was measured on Human Embryonic Lung (HEL) cells. The assay is classed as functional. An outline of the steps: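 Minimum toxic concentration is the lowest concentration giving a microscopically detectable change in morphology of normal HEL cells. Duplicate assays.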
Assay [2] concerns Human alphaherpesvirus 3. The experiment in a line: The concentration required to reduce virus plaque formation by 50% was measured on YS/Rstrain of VZV expressing viral thymidine kinase(TK-). The class given is functional, organism-based.
The subject of assay [3] is Human immunodeficiency virus 2. The experiment in a line: Concentration of the required to protect CEM cells of Human T-lymphocyte against Cytopathogenicity of HIV-2 by 50%. The class given is functional, organism-based. The following applies: Human immunodeficiency virus 2, CCRF-CEM. Summed up:
(§1)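 CEM cells at 4 × 10⁵ cells/mL infected with HIV-1 (IIIB) or HIV-2 (ROD) at ~100 CCID₅₀/mL, then mixed with serial compound dilutions. Giant cell formation scored microscopically after 4 days. Triplicate assays.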
In general terms: Protection from cytopathic effect is a common read-out in antiviral testing.

The subject of assay [4] is Human immunodeficiency virus 1. The experiment in a line: Concentration of the required to protect CEM cells of Human T-lymphocyte against Cytopathogenicity of HIV-1(III-B) by 50%. The class given is functional, organism-based. The following applies: Human immunodeficiency virus 1, CCRF-CEM. Summed up: as §1
Assay [5] deals with Human alphaherpesvirus 3. The experiment in a line: The concentration required to reduce virus plaque formation by 50% was measured on YS strain of VZV expressing viral thymidine kinase(TK+). The class given is functional, organism-based.
Assay [6] concerns Human alphaherpesvirus 3. The experiment in a line: The concentration required to reduce virus plaque formation by 50% was measured on 07/1 strain of VZV expressing viral thymidine kinase(TK-). The class given is functional, organism-based.
The subject of assay [7] is Human betaherpesvirus 5. The experiment in a line: The concentration required to reduce virus plaque formation by 50% was measured on Davis strains of human cytomegalovirus. The assay is classed as functional, organism-based.
Assay [8] has as its system CCRF-CEM. The assay can be described thus: The concentration required to reduce 50% cell viability on CEM cells of Human T-lymphocyte. The assay is classed as functional. An outline of the steps:
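Uninfected CEM cells exposed to compound dilutions. Triplicate assays.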

The subject of assay [9] is Human betaherpesvirus 5. The experiment in a line: The concentration required to reduce virus plaque formation by 50% was measured on AD-169 strains of human cytomegalovirus. The assay is classed as functional, organism-based.
The test system of assay [10] is Human alphaherpesvirus 3. The experiment in a line: The concentration required to reduce virus plaque formation by 50% was measured on OKA strain of VZV expressing viral thymidine kinase(TK+). The assay is classed as functional, organism-based.
Assay [11] deals with HEL. The experiment in a line: The concentration required to reduce cell growth by 50% was measured on Human Embryonic Lung (HEL) cells. The assay is classed as functional. An outline of the steps:
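HEL fibroblasts seeded at 5 × 10³ cells/well and grown 24 h, then given compound dilutions in duplicate. Cells counted with a Coulter counter after 3 days at 37 °C in 5% CO₂.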

What is called IC50 is the point on the concentration scale where inhibition reaches its midpoint. Read a high IC50 as weaker potency in that assay. As usually defined, the EC50 is the concentration at which the effect is half-maximal. Read a high EC50 as a need for much substance. Broadly, the CC50 is the concentration that lowers cell viability or growth by half. Read a low CC50 as greater toxicity to the cells.

Converted amounts (≈) assume the structure as drawn.

`O=C1c2ccccc2NS(=O)(=O)N1COCCO` registered an MCC in assay [1] of more than 50 µg/mL. For the same compound, the half-inhibitory concentration (IC50) in assay [2], in [5], in assay [6], in assay [7], in assay [9] and in [10] was more than 50 µg/mL each time. The EC50 in [3] and in assay [4] was more than 40 µg/mL each time. Moreover, the CC50 was more than 200 µg/mL in assay [8] and 160 µg/mL (≈ 588 µM) in [11].
In turn, `O=C1c2ccccc2NS(=O)(=O)N1Cc1ccccc1` displayed an MCC in assay [1] of 50 µg/mL. Also, the 50% inhibitory concentration (IC50) in assay [2] was more than 50 µg/mL; in [5], more than 50 µg/mL; in assay [6], 48 µg/mL (≈ 166 µM); in assay [7], more than 20 µg/mL; in [9], more than 20 µg/mL; in [10], more than 50 µg/mL. Also, the concentration for a half-maximal effect (EC50) in assay [3] and in assay [4] was more than 200 µg/mL in each case. For the same compound, the CC50 in assay [8] was more than 200 µg/mL; in assay [11], more than 50 µg/mL.
For the compound `CC(=O)OCCOCN1c2ccccc2C(=O)NS1(=O)=O`, the MCC in assay [1] was more than 50 µg/mL. In addition, the concentration for half-maximal inhibition (IC50) in assay [2], in assay [5], in assay [6], in assay [7], in assay [9] and in assay [10] was more than 50 µg/mL in each case. The EC50 in assay [3] and in assay [4] was more than 200 µg/mL each time. The CC50 in [8] and in assay [11] was more than 200 µg/mL in each case.
The compound `CC(=O)OCCOCN1C(=O)c2ccccc2NS1(=O)=O` gave an MCC in assay [1] of more than 50 µg/mL. For the same compound, the 50% inhibitory concentration (IC50) in [2], in [5], in [6], in [7], in [9] and in assay [10] was more than 50 µg/mL in each case. The 50% effective concentration (EC50) in [3] and in [4] was more than 200 µg/mL each time. Besides, the CC50 in assay [8] and in assay [11] was more than 200 µg/mL in each case.
With `O=C1NS(=O)(=O)N(COCc2ccccc2)c2ccccc21`, in assay [1], the MCC is more than 50 µg/mL. The half-maximal inhibitory concentration (IC50) in assay [2], in [5], in assay [6], in [7], in assay [9] and in assay [10] was more than 50 µg/mL in each case. Moreover, the concentration giving a half-maximal response (EC50) in assay [3] and in assay [4] was more than 40 µg/mL throughout. Also, the CC50 was more than 200 µg/mL in assay [8] and more than 50 µg/mL in assay [11].
`CC(=O)OCCOCN1c2ccccc2C(=O)N(Cc2ccccc2)S1(=O)=O` displayed an MCC in [1] of 50 µg/mL. For the same compound, the IC50 in assay [2] is more than 20 µg/mL; in assay [5], more than 50 µg/mL; in assay [6], 44 µg/mL (≈ 109 µM); in assay [7], more than 50 µg/mL; in assay [9] it was more than 20 µg/mL; in assay [10], 42 µg/mL (≈ 104 µM). The EC50 in [3] and in [4] was more than 40 µg/mL throughout. For the same compound, the CC50 in assay [8] was determined as 103 µg/mL (≈ 255 µM); in [11] it was 100 µg/mL (≈ 247 µM).
As to `O=C(OCCOCN1c2ccccc2C(=O)N(Cc2ccccc2)S1(=O)=O)c1ccccc1`, in [1], the MCC worked out at 50 µg/mL. The half-maximal inhibitory concentration (IC50) in assay [2] was 12 µg/mL (≈ 25.7 µM); in assay [5] it was more than 20 µg/mL; in assay [6] it was more than 20 µg/mL; in [7], more than 20 µg/mL; in assay [9] it was 13 µg/mL (≈ 27.9 µM); in assay [10], more than 20 µg/mL. For the same compound, the EC50 in assay [3] and in [4] was more than 40 µg/mL throughout. The CC50 was found to be 100 µg/mL (≈ 214 µM) in assay [8] and 17 µg/mL (≈ 36.4 µM) in assay [11].
In [1], `O=C1c2ccccc2N(COCCO)S(=O)(=O)N1Cc1ccccc1` registered an MCC of more than 50 µg/mL. Moreover, the IC50 in assay [2] was more than 20 µg/mL; in assay [5] it was more than 50 µg/mL; in [6], 55 µg/mL (≈ 152 µM); in assay [7] it was more than 50 µg/mL; in [9], more than 20 µg/mL; in [10], 43 µg/mL (≈ 119 µM). Besides, the concentration for a half-maximal effect (EC50) in [3] and in assay [4] was more than 40 µg/mL throughout. Besides, the 50% cytotoxic concentration (CC50) stood at 89 µg/mL (≈ 246 µM) in assay [8] and 125 µg/mL (≈ 345 µM) in [11].
As for `O=C1NS(=O)(=O)N(COCCO)c2ccccc21`, the MCC in assay [1] is more than 50 µg/mL. Also, the half-inhibitory concentration (IC50) in assay [2], in [5], in assay [6], in [7], in assay [9] and in [10] was more than 50 µg/mL each time. Further, the EC50 in [3] and in [4] was more than 40 µg/mL each time. Moreover, the half-maximal cytotoxic concentration (CC50) was found to be 15 µg/mL (≈ 55.1 µM) in [8] and 112 µg/mL (≈ 411 µM) in assay [11].
On to `CCCOCN1c2ccccc2C(=O)NS1(=O)=O`, for which, in [1], the MCC is more than 50 µg/mL. Moreover, the half-inhibitory concentration (IC50) in [2], in [5], in assay [6], in assay [7], in assay [9] and in assay [10] was more than 50 µg/mL throughout. Moreover, the EC50 in assay [3] and in assay [4] was more than 40 µg/mL in each case. In addition, the cytotoxic concentration (CC50) in [8] was more than 200 µg/mL; in [11] it was more than 50 µg/mL.
Compound `C#CCOCN1c2ccccc2C(=O)N(Cc2ccccc2)S1(=O)=O` gave an MCC in assay [1] of 50 µg/mL. The 50% inhibitory concentration (IC50) in assay [2] stood at 13 µg/mL (≈ 36.5 µM); in assay [5] it was 24 µg/mL (≈ 67.3 µM); in assay [6] it was 11 µg/mL (≈ 30.9 µM); in assay [7], 12 µg/mL (≈ 33.7 µM); in assay [9], 12 µg/mL (≈ 33.7 µM); in assay [10] it was 21 µg/mL (≈ 58.9 µM). The EC50 in assay [3] and in assay [4] was more than 8 µg/mL in each case. Besides, the figures for the cytotoxic concentration (CC50) in [8] and in assay [11] were 23 µg/mL (≈ 64.5 µM) and more than 50 µg/mL, respectively.
The compound `O=C1c2ccccc2N(Cc2ccccc2)S(=O)(=O)N1COCc1ccccc1` displayed an MCC in assay [1] of 20 µg/mL. Further, the IC50 in assay [2] is 3 µg/mL (≈ 7.34 µM); in assay [5], more than 5 µg/mL; in [6] it was more than 5 µg/mL; in assay [7], 3.7 µg/mL (≈ 9.06 µM); in assay [9], 3.5 µg/mL (≈ 8.57 µM); in assay [10], more than 5 µg/mL. For the same compound, the EC50 in [3] was 20 µg/mL (≈ 49 µM); in assay [4] it was 15 µg/mL (≈ 36.7 µM). Further, the cytotoxic concentration (CC50) in assay [8] was 100 µg/mL (≈ 245 µM); in assay [11] it was more than 40 µg/mL.
In the case of `O=C1c2ccccc2N(COCc2ccccc2)S(=O)(=O)N1Cc1ccccc1`, in assay [1], the MCC was more than 50 µg/mL. Moreover, the IC50 in [2] was more than 5 µg/mL; in assay [5], 20 µg/mL (≈ 49 µM); in assay [6] it was more than 5 µg/mL; in assay [7], 11 µg/mL (≈ 26.9 µM); in assay [9] it was 8 µg/mL (≈ 19.6 µM); in [10], 20 µg/mL (≈ 49 µM). The EC50 in assay [3] and in assay [4] was more than 8 µg/mL in each case. The figures for the CC50 in [8] and in assay [11] were 25 µg/mL (≈ 61.2 µM) and more than 50 µg/mL, respectively.
In assay [1], `Nc1nc2c(ncn2COCCO)c(=O)[nH]1` [ACYCLOVIR] displayed an MCC of more than 50 µg/mL. In addition, the CC50 in assay [11] is more than 200 µg/mL.
Regarding `Nc1nc2c(ncn2COC(CO)CO)c(=O)[nH]1` [GANCICLOVIR], in assay [1], the MCC is more than 50 µg/mL. Also, the figures for the half-inhibitory concentration (IC50) in [7] and in assay [9] were 1.9 µg/mL (≈ 7.44 µM) and 1.2 µg/mL (≈ 4.7 µM), respectively. For the same compound, the CC50 in assay [11] is more than 50 µg/mL.

These data come from ChEMBL document CHEMBL1132117, “Novel potential agents for human cytomegalovirus infection: synthesis and antiviral activity evaluation of benzothiadiazine dioxide acyclonucleosides” (J Med Chem, 1999).
